Assay results as given in paper PMC12188530 (RSC Advances, 2025).
≈ marks a conversion by molar mass, not a printed value. Structures can show the parent of a compound that is named as a salt.

Experiments:
[1] = test system: S. aureus ATCC 43300 biofilm; assay: Biofilm growth inhibition assay; format: cell-based, Staphylococcus aureus; details: at MIC, 24 hours
Procedure, shortened: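 S. aureus grown in TSB at 37 °C for 24 h, then diluted 1:100 in TSB with 0.1% glucose. […] Planktonic cells removed, wells PBS-washed, dried 10 min and stained with 0.1% crystal violet (10 min, 25 °C). Stain solubilized in 33% acetic acid (30 min, RT, shaking) and read at A600. Percent inhibition calculated against untreated control, in triplicate with three biological replicates.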

[2] = target: T1, S. aureus ATCC 43300 Sortase A (Staphylococcus aureus, UniProt Q2FV99); assay: Sortase A activity assay by FRET; format: biochemical
T1 sequence (Q2FV99 60-206): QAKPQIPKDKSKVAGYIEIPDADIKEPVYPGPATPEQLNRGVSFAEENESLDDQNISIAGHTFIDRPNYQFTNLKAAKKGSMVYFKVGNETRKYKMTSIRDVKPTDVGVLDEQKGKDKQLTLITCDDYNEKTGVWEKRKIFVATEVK

S. aureus ATCC 43300 [3] = assay: Time-kill kinetics; format: cell-based, Staphylococcus aureus; details: 2 × MIC; for re-growth of the bacteria: after 24 hours; for log reduction in CFU: within 2 to 4 hours
Procedure, shortened: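 Culture grown to OD600 0.5 (5 × 10^8 CFU mL−1), then diluted 1000-fold in CA-MHB. Test compound added at 2 × MIC, with ciprofloxacin (2 × MIC) and untreated controls. Incubated at 37 °C with 200 rpm shaking and sampled at 0, 2, 4, 8, 12 and 24 h. Samples plated on MHA for 24 h at 37 °C, and CFU mL−1 determined. Run in triplicate.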

S. aureus ATCC 43300 [4] = assay: MIC and MBC by micro broth dilution; format: cell-based, Staphylococcus aureus
Cytotoxicity assay = format: cell-based; details: human, HepG2 cells
[5] = test system: S. aureus ATCC 43300 membrane potential; assay: Membrane potential perturbation assay; format: cell-based, Staphylococcus aureus; details: MIC and 2 × MIC
Procedure, shortened: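 Cells pelleted at 2400×g for 10 min and resuspended in PBS at OD600 1.0. DiOC2(3) added to 30 μM final. Cells mixed with test compound at MIC and 2 × MIC. CCCP served as positive control and untreated cells as negative control; n = 3, mean ± SD.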

Sortase A = target: T2, Sortase A (Staphylococcus aureus, UniProt Q2FV99); assay: Fluorescence quenching assay; format: binding; details: compounds 0 to 128 μg mL^−1
T2 sequence (Q2FV99 60-206): T1 sequence (Q2FV99 60-206)

[6] = test system: S. aureus ATCC 43300 invasion in macrophage (THP1); assay: Macrophage invasion assay; format: cell-based, Staphylococcus aureus; details: THP1, MIC and 2 × MIC
S. aureus ATCC 43300 [7] = assay: Thigh infection in a neutropenic mouse; format: in vivo; details: BALB/C mice, group n = 4, 100 mg kg^−1 oral
Procedure, shortened: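 Female BALB/c mice, 6–8 weeks old, n = 4 per group, made neutropenic with cyclophosphamide i.p. (150 mg kg−1 on day −4, 100 mg kg−1 on day −1). Right thigh infected i.m. with 5 × 10^5 CFU per mouse. At 4 h, test compound given orally at 100 mg kg−1, alongside vancomycin 100 mg kg−1 oral and a sunflower oil vehicle group. At 24 h, thighs homogenized in PBS and CFU plated on MHA, in triplicate per mouse.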

[8] = Staphylococcus aureus, ATCC43300, 18 h, S. aureus ATCC 43300, MHB, 37 °C, 18 hours
[9] = Staphylococcus aureus, ATCC43300, 18 h

With CN(C)CCCN1c2ccccc2Sc2ccc(Cl)cc21 [Chlorpromazine hydrochloride] the biofilm growth inhibition [1] was 93%, the inhibition at 128 µg/mL [2] was 49% and the “log reduction in colony-forming units (CFU) from the initial inoculum” value (from here on “log reduction in colony-forming units”) (S. aureus ATCC 43300 [3]) was no less than 3 log. The “time within which the bacteria were eliminated” value (S. aureus ATCC 43300 [3]) was 8 to 12 h, the “re-growth of the bacteria” value (S. aureus ATCC 43300 [3]) was “re-growth of the bacteria was observed after 24 hours” and the MIC (S. aureus ATCC 43300 [4]; [8]) was 32 µg/mL. It also gave a viability at 24 h, 1 × MIC (Cytotoxicity assay) of 28%.

With CCOC(=O)C1=C(COCCN)NC(C)=C(C(=O)OC)C1c1ccccc1Cl (centres unmarked) [Amlodipine besylate] the biofilm growth inhibition [1] was 40%, the inhibition at 128 µg/mL [2] was 57% and the “log reduction in colony-forming units” value (S. aureus ATCC 43300 [3]) was no less than 3 log. The “time within which the bacteria were eliminated” value (S. aureus ATCC 43300 [3]) was 4 to 24 h, the MBC (S. aureus ATCC 43300 [4]; [9]) was 128 µg/mL and the MIC (S. aureus ATCC 43300 [4]; [8]) was 64 µg/mL. The viability at 24 h, 1 × MIC (Cytotoxicity assay) was 60%.

In the case of O.O=c1c(O)c(-c2ccc(O)c(O)c2)oc2cc(O)cc(O)c12 [Quercetin hydrate], the “% inhibition” value ([2]; concentration 128 μg mL^−1) is reported as 73%.

For CN(C)C(=O)C(CCN1CCC(O)(c2ccc(Cl)cc2)CC1)(c1ccccc1)c1ccccc1 [Loperamide hydrochloride], the membrane potential disruption [5] was “significant reduction only at 2 × MIC”, the biofilm growth inhibition [1] was 95% and the “inhibitory activity against the enzyme (in words)” value ([2]; FRET assay) was “except loperamide hydrochloride”. For the same molecule, the “dose-dependent quenching of Sortase A fluorescence intensity” value (Sortase A) was “except loperamide hydrochloride”, the “log reduction in colony-forming units” value (S. aureus ATCC 43300 [3]) was no less than 3 log and the “time within which the bacteria were eliminated” value (S. aureus ATCC 43300 [3]) was 8 to 12 h. For the same molecule, the “re-growth of the bacteria” value (S. aureus ATCC 43300 [3]) was “re-growth of the bacteria was observed after 24 hours”, the MIC (S. aureus ATCC 43300 [4]; S. aureus ATCC 43300, MHB, 37 °C, 18 hours) was 64 µg/mL and the MBC (S. aureus ATCC 43300 [4]; [9]) was 128 µg/mL. For the same molecule, the MIC (S. aureus ATCC 43300 [4]; [8]) was 32 µg/mL and the viability at 24 h, 1 × MIC (Cytotoxicity assay) was 84%.

With CN(C)CCCN1c2ccccc2Sc2ccc(C(F)(F)F)cc21 [Triflupromazine hydrochloride] the biofilm growth inhibition [1] was 19%, the inhibition at 128 µg/mL [2] was 48% and the “re-growth of the bacteria” value (S. aureus ATCC 43300 [3]) was “re-growth of the bacteria was observed after 24 hours”. For the same molecule, the “log reduction in CFU” value (S. aureus ATCC 43300 [3]) was roughly 2 log, the MIC (S. aureus ATCC 43300 [4]; [8]) was 32 µg/mL and the viability at 24 h, 1 × MIC (Cytotoxicity assay) was 63%.

For CN1CCN(CCCN2c3ccccc3Sc3ccc(Cl)cc32)CC1 [Prochlorperazine dimaleate], the biofilm growth inhibition [1] was 67%, the “S. aureus ATCC 43300 invasion of macrophages” value [6] was “successfully reduced MRSA invasion of macrophages at 2 × MIC” and the “death during the experiment” value (S. aureus ATCC 43300 [7]) was “One BALB/C died during the experiment”. The “re-growth of the bacteria” value (S. aureus ATCC 43300 [3]) was “re-growth of the bacteria was observed after 24 hours”, the “log reduction in CFU” value (S. aureus ATCC 43300 [3]) was roughly 2 log and the MIC (S. aureus ATCC 43300 [4]; [8]) was 32 µg/mL. For the same molecule, the viability at 24 h, 1 × MIC (Cytotoxicity assay) was 86% and the viability at 24 h, 2 × MIC (Cytotoxicity assay) was roughly 50%.

In the case of c1ccc2c(c1)Sc1ccccc1N2CC1CN2CCC1CC2 (centres unmarked) [Mequitazine], the biofilm growth inhibition [1] is reported as 95%, the inhibition at 128 µg/mL [2] is reported as 64% and the “log reduction in colony-forming units” value (S. aureus ATCC 43300 [3]) is reported as no less than 3 log. The “time within which the bacteria were eliminated” value (S. aureus ATCC 43300 [3]) was 12 to 24 h, the MBC (S. aureus ATCC 43300 [4]; [9]) was 128 µg/mL (≈ 397 µM) and the MIC (S. aureus ATCC 43300 [4]; [9]) was 64 µg/mL (≈ 198 µM). For the same molecule, the viability at 24 h, 1 × MIC (Cytotoxicity assay) was 30%.
